Measured values from ChEMBL document CHEMBL1926627, “Synthesis and evaluation of novel modified γ-lactam prostanoids as EP4 subtype-selective agonists” (Bioorg Med Chem, 2012).

Assays:
Rattus norvegicus [1] = assay: Inhibition of LPS induced TNF-alpha production in po dosed Sprague-Dawley rat administered 30 mins before LPS challenge measured after 90 mins by ELISA; format: functional
In short: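 Seven-week-old Sprague–Dawley rats dosed orally with compound in sterile saline containing 20% HP-β-CD. LPS (1 mg/mL in sterile saline) given iv at 10 µg/2 mL/kg 30 min later. Blood drawn by aortic puncture into heparinized syringes 90 min after LPS. Plasma taken after centrifugation at 4 °C and frozen. Result given as ED50.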

[2] = molecular target: Prostaglandin E2 receptor EP4 subtype (Mus musculus, UniProt P32240); assay: Displacement of [3H]-PGE2 from mouse EP4 receptor expressed in CHO cells after 60 mins by liquid scintillation counter; format: cell-based
Prostaglandin E2 receptor EP4 subtype (Mus musculus, UniProt P32240), sequence (P32240 whole entry): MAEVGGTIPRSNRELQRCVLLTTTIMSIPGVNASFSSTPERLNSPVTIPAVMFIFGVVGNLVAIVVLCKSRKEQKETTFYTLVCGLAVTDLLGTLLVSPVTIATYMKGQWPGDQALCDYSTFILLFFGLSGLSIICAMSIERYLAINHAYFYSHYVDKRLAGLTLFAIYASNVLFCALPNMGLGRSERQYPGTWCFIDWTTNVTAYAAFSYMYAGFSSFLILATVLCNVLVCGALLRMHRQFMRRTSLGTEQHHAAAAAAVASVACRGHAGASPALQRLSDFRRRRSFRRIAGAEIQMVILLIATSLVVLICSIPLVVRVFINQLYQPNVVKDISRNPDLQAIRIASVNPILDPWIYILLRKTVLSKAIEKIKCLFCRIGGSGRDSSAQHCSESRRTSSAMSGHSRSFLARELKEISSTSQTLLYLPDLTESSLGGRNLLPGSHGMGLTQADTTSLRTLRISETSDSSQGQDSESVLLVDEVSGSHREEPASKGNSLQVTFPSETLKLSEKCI
In short: (§1)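 Membranes from CHO cells stably expressing mouse EP1–4, incubated with 2.5 nM [³H]PGE₂ and test compound at various concentrations in 10 mM KH₂PO₄–KOH, 1 mM EDTA, 10 mM MgCl₂, 0.1 mM NaCl, pH 6.0. Incubated 25 °C, 60 min (EP1: 20 min). Filtration on GF/B, ice-cold buffer wash, scintillation counting. Nonspecific binding with excess unlabeled PGE₂. IC50 from regression curve; Ki = IC50/(1+[L]/Kd).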

[3] = Volume of distribution at steady state in rat at 0.1 mg/kg, iv and 1 mg/kg, po; format: ADME, organism-based; details: in vivo, read-out: Vdss
In short: (§2)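 Rat pharmacokinetics measured after 1 mg/kg po and 0.1 mg/kg iv dosing.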

Rattus norvegicus [4] = assay: Dose normalized cmax in rat at 1 mg/kg, po; format: ADME, organism-based; parameters: dose 1 mg/kg, route oral; details: in vivo
In short: (§3)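 Rat PK after 1 mg/kg po and 0.1 mg/kg iv. Cmax and AUC normalized to a 1 mg/kg dose.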

Rattus norvegicus [5] = assay: Dose normalized AUC in rat at 1 mg/kg, po; format: ADME, organism-based; parameters: dose 1 mg/kg, route oral; details: in vivo; in short: as §3
[6] = molecular target: T1, Prostaglandin E2 receptor EP1 subtype (Mus musculus, UniProt P35375); assay: Displacement of [3H]-PGE2 from mouse EP1 receptor expressed in CHO cells after 20 mins by liquid scintillation counter; format: cell-based; in short: as §1
T1 sequence (P35375 whole entry): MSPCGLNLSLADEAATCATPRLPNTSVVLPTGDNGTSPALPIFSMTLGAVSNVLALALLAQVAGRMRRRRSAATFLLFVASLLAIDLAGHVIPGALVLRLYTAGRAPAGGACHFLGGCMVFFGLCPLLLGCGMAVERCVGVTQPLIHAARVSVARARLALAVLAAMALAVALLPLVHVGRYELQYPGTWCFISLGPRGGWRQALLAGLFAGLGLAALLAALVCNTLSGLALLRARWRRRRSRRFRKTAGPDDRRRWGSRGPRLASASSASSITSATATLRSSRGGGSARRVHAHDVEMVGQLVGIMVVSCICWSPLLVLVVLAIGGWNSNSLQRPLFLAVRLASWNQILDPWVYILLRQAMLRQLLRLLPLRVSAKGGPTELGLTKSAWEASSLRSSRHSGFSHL

[7] = Oral bioavailability in rat at 1 mg/kg; format: ADME, organism-based; details: in vivo
[8] = Total clearance rat at 0.1 mg/kg, iv and 1 mg/kg, po; format: ADME, organism-based; details: in vivo; in short: as §2
[9] = molecular target: Prostaglandin E2 receptor EP4 subtype (Rattus norvegicus, UniProt P43114); assay: Agonist activity at rat EP4 receptor expressed in CHO cells assessed as cAMP production after 10 mins by radioimmunoassay; format: functional, cell-based
Prostaglandin E2 receptor EP4 subtype (Rattus norvegicus, UniProt P43114), sequence (P43114 whole entry): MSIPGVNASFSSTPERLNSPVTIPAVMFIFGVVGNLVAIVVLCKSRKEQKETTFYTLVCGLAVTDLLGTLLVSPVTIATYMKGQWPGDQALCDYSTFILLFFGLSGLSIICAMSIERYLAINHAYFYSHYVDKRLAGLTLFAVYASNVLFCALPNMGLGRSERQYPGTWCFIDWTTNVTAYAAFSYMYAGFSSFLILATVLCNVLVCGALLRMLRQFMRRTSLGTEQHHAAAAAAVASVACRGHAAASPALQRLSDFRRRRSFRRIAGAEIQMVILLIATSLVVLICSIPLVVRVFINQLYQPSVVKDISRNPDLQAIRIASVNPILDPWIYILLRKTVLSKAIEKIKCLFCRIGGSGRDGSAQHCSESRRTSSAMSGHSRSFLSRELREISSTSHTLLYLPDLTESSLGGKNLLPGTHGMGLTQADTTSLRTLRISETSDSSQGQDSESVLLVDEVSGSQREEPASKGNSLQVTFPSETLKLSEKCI
In short: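 CHO cells expressing rat EP4 seeded at 1×10^5 cells/well and grown 2 days. Washed with MEM, then 10 min at 37 °C in MEM with 2 µM diclofenac. Preincubated 10 min at 37 °C in assay medium with 1% BSA. Test compound added, 10 min at 37 °C. Stopped with ice-cold 10% trichloroacetic acid. cAMP measured by radioimmunoassay.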

[10] = molecular target: Prostaglandin E2 receptor EP2 subtype (Mus musculus, UniProt Q62053); assay: Displacement of [3H]-PGE2 from mouse EP2 receptor expressed in CHO cells after 60 mins by liquid scintillation counter; format: cell-based; in short: as §1
Prostaglandin E2 receptor EP2 subtype, sequence (Q62053 whole entry): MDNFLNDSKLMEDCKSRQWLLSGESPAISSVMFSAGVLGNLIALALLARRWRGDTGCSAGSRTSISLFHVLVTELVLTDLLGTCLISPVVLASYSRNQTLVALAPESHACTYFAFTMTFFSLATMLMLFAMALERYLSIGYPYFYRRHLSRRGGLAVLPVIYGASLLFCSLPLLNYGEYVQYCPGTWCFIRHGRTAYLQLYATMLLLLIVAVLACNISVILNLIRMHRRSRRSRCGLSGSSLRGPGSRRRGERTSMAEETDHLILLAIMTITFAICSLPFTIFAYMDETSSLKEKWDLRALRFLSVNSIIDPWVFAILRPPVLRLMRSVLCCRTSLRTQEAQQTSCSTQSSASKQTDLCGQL

[11] = molecular target: T2, Prostaglandin E2 receptor EP3 subtype (Mus musculus, UniProt P30557); assay: Displacement of [3H]-PGE2 from mouse EP3 receptor expressed in CHO cells after 60 mins by liquid scintillation counter; format: cell-based; in short: as §1
T2 sequence (P30557 whole entry): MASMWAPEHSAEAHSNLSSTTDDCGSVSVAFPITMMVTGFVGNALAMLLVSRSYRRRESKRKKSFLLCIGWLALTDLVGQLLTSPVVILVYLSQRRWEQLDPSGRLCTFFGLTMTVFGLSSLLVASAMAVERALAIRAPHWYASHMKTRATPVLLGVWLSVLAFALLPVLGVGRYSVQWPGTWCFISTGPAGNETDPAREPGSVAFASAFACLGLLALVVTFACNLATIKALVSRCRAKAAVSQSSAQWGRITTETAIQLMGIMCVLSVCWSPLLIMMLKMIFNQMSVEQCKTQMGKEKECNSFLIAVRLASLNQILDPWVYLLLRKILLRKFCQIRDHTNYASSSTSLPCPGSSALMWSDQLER

[12] = Cmax in rat at 0.1 mg/kg, iv and 1 mg/kg, po; format: ADME, organism-based; details: in vivo; in short: as §2
[13] = AUC in rat at 0.1 mg/kg, iv and 1 mg/kg, po; format: ADME, organism-based; details: plasma; in short: as §2

Row | Structure (SMILES) | ED50 (Rattus norvegicus [1]) [mg/kg] | Ki [2] [nM] | Vd [3] [L/kg] | Cmax/dose (Rattus norvegicus [4]) [ng/mL] | AUC/dose (Rattus norvegicus [5]) [ng·h/mL] | Ki [6] [nM] | bioavailability [7] [%] | clearance [8] [mL/min/kg] | EC50 [9] [nM] | Ki [10] [nM] | Ki [11] [nM] | Cmax [12] [ng/mL] | AUC [13] [ng·h/mL]
1 | COCc1cccc(C[C@H](O)/C=C/[C@H]2CCC(=O)N2CCCCCCC(=O)O)c1 | 1 | 10 | 0.386 | 1.6 | 6.4 | > 10000 | 1.2 | 35 | 15 | > 10000 | > 10000 |  | 
2 | COCc1cccc(C[C@H](O)/C=C/[C@H]2CCC(=O)N2CCSCCCC(=O)O)c1 |  | 8 |  |  |  | > 10000 |  |  | 1.3 | 8500 | > 10000 |  | 
3 | COCc1cccc(C[C@H](O)/C=C/[C@H]2CCC(=O)[C@@H]2CCSCCCC(=O)O)c1 |  | 2.4 |  |  |  | > 10000 |  |  | 1.1 | 470 | 190 |  | 
4 | O=C(O)CCCSCCN1C(=O)OC[C@@H]1/C=C/[C@@H](O)Cc1ccccc1 |  | 4.2 |  |  |  | > 10000 |  |  | 36 | > 10000 | 6400 |  | 
5 | Cc1cccc(C[C@H](O)/C=C/[C@H]2COC(=O)N2CCSCCCC(=O)O)c1 | > 1 | 2.5 | 0.291 |  |  | 4400 | 4.5 | 47 | 33 | > 10000 | 2800 | 5.4 | 16.1
6 | CCc1cccc(C[C@H](O)/C=C/[C@H]2COC(=O)N2CCSCCCC(=O)O)c1 |  | 7.9 |  |  |  | 2400 |  |  | 18 | > 10000 | 2700 |  | 
7 | CCCc1cccc(C[C@H](O)/C=C/[C@H]2COC(=O)N2CCSCCCC(=O)O)c1 |  | 2.4 |  |  |  | > 10000 |  |  | 93 | > 10000 | 1900 |  | 
8 | O=C(O)CCCSCCN1C(=O)OC[C@@H]1/C=C/[C@@H](O)Cc1cccc(C(F)(F)F)c1 | 3 | 2 | 0.631 |  |  | > 10000 | 6.7 | 67 | 12 | > 10000 | 1600 | 3.8 | 16.7
9 | O=C(O)CCCSCCN1C(=O)OC[C@@H]1/C=C/[C@@H](O)Cc1cccc(F)c1 |  | 20 |  |  |  | 1200 |  |  | 35 | > 10000 | 4000 |  | 
10 | O=C(O)CCCSCCN1C(=O)OC[C@@H]1/C=C/[C@@H](O)Cc1cccc(Cl)c1 |  | 1.5 |  |  |  | > 10000 |  |  | 23 | > 10000 | 630 |  | 
11 | O=C(O)CCCSCCN1C(=O)OC[C@@H]1/C=C/[C@@H](O)Cc1cccc(-c2ccccc2)c1 |  | 28 |  |  |  | > 10000 |  |  | 450 | > 10000 | > 10000 |  | 
12 | O=C(O)CCCSCCN1C(=O)OC[C@@H]1/C=C/[C@@H](O)Cc1cccc(OC(F)(F)F)c1 |  | 29 |  |  |  | > 10000 |  |  | 160 | > 10000 | 1700 |  | 
13 | COCc1cccc(C[C@H](O)/C=C/[C@H]2COC(=O)N2CCSCCCC(=O)O)c1 |  | 7.2 |  |  |  | > 10000 |  |  | 24 | > 10000 | > 10000 |  | 
14 | O=C(O)CCCSCCN1C(=O)SC[C@@H]1/C=C/[C@@H](O)Cc1ccccc1 | 1 | 0.65 | 0.792 |  |  | > 10000 | 3.5 | 56 | 4.8 | > 10000 | 39 | 2.7 | 4
15 | CCc1cccc(C[C@H](O)/C=C/[C@H]2CSC(=O)N2CCSCCCC(=O)O)c1 | 1 | 0.88 | 0.538 |  |  | 4600 | 8.6 | 75 | 1.9 | > 10000 | 65 | 10.4 | 19.5
16 | CCCc1cccc(C[C@H](O)/C=C/[C@H]2CSC(=O)N2CCSCCCC(=O)O)c1 | 1 | 0.98 | 1.28 |  |  | > 10000 | 6.3 | 52 | 6.1 | > 10000 | 1200 | 11.4 | 17.7
17 | O=C(O)CCCSCCN1C(=O)SC[C@@H]1/C=C/[C@@H](O)Cc1cccc(C(F)(F)F)c1 | 1 | 0.97 | 0.512 |  |  | > 10000 | 5.5 | 51 | 4.3 | > 10000 | 280 | 5.3 | 14.6
18 | O=C(O)CCCSCCN1C(=O)SC[C@@H]1/C=C/[C@@H](O)Cc1cccc(F)c1 |  | 1.5 |  |  |  | > 10000 |  |  | 5.7 | > 10000 | 1800 |  | 
19 | COCc1cccc(C[C@H](O)/C=C/[C@H]2CSC(=O)N2CCSCCCC(=O)O)c1 | 1 | 1.2 | 0.325 |  |  | > 10000 | 2 | 47 | 2.4 | > 10000 | > 10000 | 2.6 | 6.1
20 | O=C(O)CCCCCCN1C(=S)CC[C@@H]1/C=C/[C@@H](O)Cc1ccccc1 |  | 1.5 |  |  |  | > 10000 |  |  | 29 | > 10000 | 2300 |  | 
21 | CCc1cccc(C[C@H](O)/C=C/[C@H]2CCC(=S)N2CCCCCCC(=O)O)c1 |  | 0.83 |  |  |  | > 10000 |  |  | 9.4 | 1100 | 2300 |  | 
22 | CCCc1cccc(C[C@H](O)/C=C/[C@H]2CCC(=S)N2CCCCCCC(=O)O)c1 |  | 0.4 |  |  |  | > 10000 |  |  | 27 | 6800 | 2000 |  | 
23 | O=C(O)CCCCCCN1C(=S)CC[C@@H]1/C=C/[C@@H](O)Cc1cccc(C(F)(F)F)c1 |  | 0.38 |  |  |  | > 10000 |  |  | 10 | > 10000 | 450 |  | 
24 | O=C(O)CCCCCCN1C(=S)CC[C@@H]1/C=C/[C@@H](O)Cc1cccc(F)c1 |  | 0.69 |  |  |  | > 10000 |  |  | 26 | > 10000 | 1700 |  | 
25 | COCc1cccc(C[C@H](O)/C=C/[C@H]2CCC(=S)N2CCCCCCC(=O)O)c1 | 3 | 2 | 0.53 |  |  | > 10000 | 12.3 | 102 | 7.3 | 1400 | 6300 | 6.5 | 20.6
26 | Cc1cccc(C[C@H](O)/C=C/[C@H]2CCC(=S)N2CCSCCCC(=O)O)c1 | 1 | 0.5 | 1.76 |  |  | 2800 | 9.8 | 61 | 7.7 | 1700 | 980 | 3.4 | 29.9
27 | COCc1cccc(C[C@H](O)/C=C/[C@H]2[C@H](O)CC(=O)[C@@H]2CCSCCCC(=O)O)c1 |  |  |  |  |  | > 10000 |  |  | 1.4 |  |  |  | 
